Test results: ChEMBL document CHEMBL1147093, “Miltefosine affects lipid metabolism in Leishmania donovani promastigotes” (2007)
Activity calls are given as the source filed them. No cut-off for these calls is given here.

Tests used:
Leishmania donovani [1] = experiment: Effect on total membrane fatty acid composition in Leishmania donovani LV9 promastigotes assessed by measuring tetradecanoate fatty acid at 10 uM; assay type: functional
How it was run: (§1)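 Log-phase LV9 wild-type promastigotes were exposed to HePC for 48 h before harvest, in 1 liter of medium 199 at 26°C. Washed whole-cell pellets served as total membranes. Fatty acids were analysed by gas chromatography as methyl esters and expressed as % of total fatty acids (mean ± SD, n = 3).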

Leishmania donovani [2] = experiment: Effect on total membrane sterol composition in Leishmania donovani LV9 promastigotes assessed by measuring cholesta-5,7,24-trien-3beta-ol content at 10 uM; assay type: functional
How it was run: (§2)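 LV9 promastigotes (wild type, 26°C, 1 liter shaken culture) were exposed to HePC for 48 h before harvest. Total membranes were extracted in dichloromethane-methanol 2:1 for 24 h at 4°C, then saponified with 30% KOH/methanol at 80°C for 2 h. Sterols were extracted into hexane, converted to TMS ethers with BSTFA (80°C, 1 h) and analysed by GC-MS with EI at 70 eV. Results are given as % total sterol, n = 3.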

Leishmania donovani [3] = experiment: Effect on total membrane sterol composition in Leishmania donovani LV9 promastigotes assessed by measuring 14-alpha-Methylergosta-8,24(24')-dien-3beta-ol content at 10 uM; assay type: functional; how it was run: as §2
Leishmania donovani [4] = experiment: Effect on total membrane sterol composition in Leishmania donovani LV9 promastigotes assessed by measuring total C24 alkyl sterol content at 10 uM; assay type: functional; how it was run: as §2
Leishmania donovani [5] = experiment: Effect on plasma membrane phospholipid composition in wild type Leishmania donovani LV9 assessed as increase in phosphatidyl ethanolamine at 10 uM after 48 hrs; assay type: functional
How it was run: (§3)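 Wild-type LV9 promastigotes grown at 26°C with shaking, starting at 10^6/ml in 1 liter of medium 199 with 10% FCS. HePC in aqueous solution was added 48 h before harvest at late log phase. Cells were washed in TBS and lysed by freeze-thaw; a 2,100 × g pellet gave the plasma membrane-enriched fraction. Lipids were extracted with chloroform/methanol and phospholipids analysed by HPLC (PVA-sil column, light-scattering detection). n = 3.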

Leishmania donovani [6] = experiment: Effect on total membrane sterol composition in Leishmania donovani LV9 promastigotes assessed by measuring 14-alpha-Methylergosta-5,7,24(24')-trien-3beta-ol content at 10 uM; assay type: functional; how it was run: as §2
Leishmania donovani [7] = experiment: Effect on total membrane sterol composition in Leishmania donovani LV9 promastigotes assessed as reduction in total C24 alkyl sterol content; assay type: functional; parameters: scale not given: the % may be the effect or the level left; how it was run: as §2
Leishmania donovani [8] = experiment: Effect on phospholipid composition in HePC-resistant Leishmania donovani at 1 uM; assay type: functional, organism-based
How it was run: (§4)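 HePC-resistant L. donovani LV9 promastigotes were kept under 40 μM HePC in medium 199 with 10% inactivated FCS, HEPES, adenosine, hemin and gentamicin at 26°C in the dark, then exposed to added HePC. Cells were harvested in late log phase and washed in cold TBS. Lipids from total and plasma-membrane-enriched fractions were extracted with chloroform/methanol. Phospholipids were quantified by HPLC on a PVA-sil column with evaporative light scattering detection.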

Leishmania donovani [9] = experiment: Effect on total membrane sterol composition in Leishmania donovani LV9 promastigotes assessed by measuring 4-alpha,-14alpha-Dimethylergosta-8,24(24')-dien-3beta-ol content at 10 uM; assay type: functional; how it was run: as §2
Leishmania donovani [10] = experiment: Effect on total membrane sterol composition in Leishmania donovani LV9 promastigotes assessed by measuring ergosta-5,7,22,24(24')-tetraen-3beta-ol content at 10 uM; assay type: functional; how it was run: as §2
Leishmania donovani [11] = experiment: Effect on plasma membrane phospholipid composition in wild type Leishmania donovani LV9 assessed as decrease in phosphatidyl choline at 10 uM after 48 hrs; assay type: functional; parameters: scale not given: the % may be the effect or the level left; how it was run: as §3
Leishmania donovani [12] = experiment: Effect on total membrane sterol composition in Leishmania donovani LV9 promastigotes assessed by measuring 14-alpha-Methylcholesta-5,7,24-trien-3beta-ol content at 10 uM; assay type: functional; how it was run: as §2
Leishmania donovani [13] = experiment: Effect on total membrane fatty acid composition in Leishmania donovani LV9 promastigotes assessed by measuring 9-hexadecenoate fatty acid at 10 uM; assay type: functional; how it was run: as §1
Leishmania donovani [14] = experiment: Effect on total membrane sterol composition in Leishmania donovani LV9 promastigotes assessed by measuring 4,4alpha-Dimethylcholesta-8,24-dien-3beta-ol content at 10 uM; assay type: functional; how it was run: as §2
Leishmania donovani [15] = experiment: Effect on total membrane sterol composition in Leishmania donovani LV9 promastigotes assessed by measuring 4-alpha,14alpha-Dimethylcholesta-8,24-dien-3beta-ol content at 10 uM; assay type: functional; how it was run: as §2
Leishmania donovani [16] = experiment: Effect on total membrane fatty acid composition in Leishmania donovani LV9 promastigotes assessed by measuring dodecanoate fatty acid at 10 uM; assay type: functional; how it was run: as §1
Leishmania donovani [17] = experiment: Effect on total membrane fatty acid composition in Leishmania donovani LV9 promastigotes assessed by measuring unsaturated fatty acids at 10 uM; assay type: functional; how it was run: as §1
Leishmania donovani [18] = experiment: Effect on total membrane sterol composition in Leishmania donovani LV9 promastigotes assessed by measuring ergosta-5,7,24(24')-trien-3beta-ol content at 10 uM; assay type: functional; how it was run: as §2
Leishmania donovani [19] = experiment: Effect on total membrane sterol composition in Leishmania donovani LV9 promastigotes assessed by measuring 4,4alpha-Dimethylergosta-8,24(24')-dien-3beta-ol content at 10 uM; assay type: functional; how it was run: as §2
Leishmania donovani [20] = experiment: Effect on total membrane sterol composition in Leishmania donovani LV9 promastigotes assessed by measuring ergosta-7,24(24')-dien-3beta-ol content at 10 uM; assay type: functional; how it was run: as §2
Leishmania donovani [21] = experiment: Effect on total membrane phospholipid composition in wild type Leishmania donovani LV9 assessed as increase in phosphatidyl ethanolamine at 10 uM after 48 hrs; assay type: functional
How it was run: (§5)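 Wild-type LV9 promastigotes were cultured in 1 liter of supplemented medium 199 at 26°C with shaking. HePC (aqueous) was added 48 h before harvest at late log phase. After TBS washes, the whole-cell pellet was taken as total membranes. Lipids were extracted with chloroform/methanol and phospholipids profiled by HPLC on a PVA-sil column with evaporative light-scattering detection. n = 3.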

Leishmania donovani [22] = experiment: Effect on total membrane fatty acid composition in Leishmania donovani LV9 promastigotes assessed by measuring octadecanoate fatty acid at 10 uM; assay type: functional; how it was run: as §1
Leishmania donovani [23] = experiment: Effect on total membrane sterol composition in Leishmania donovani LV9 promastigotes assessed by measuring ergosterol content at 10 uM; assay type: functional; how it was run: as §2
Leishmania donovani [24] = experiment: Effect on total membrane fatty acid composition in Leishmania donovani LV9 promastigotes assessed by measuring 9-octadecenoate fatty acid at 10 uM; assay type: functional; how it was run: as §1
Leishmania donovani [25] = experiment: Effect on total membrane sterol composition in Leishmania donovani LV9 promastigotes assessed by measuring 14-alpha-Methylcholesta-8,24-dien-3beta-ol content at 10 uM; assay type: functional; how it was run: as §2
Leishmania donovani [26] = experiment: Effect on total membrane phospholipid composition in wild type Leishmania donovani LV9 assessed as decrease in phosphatidyl choline at 10 uM after 48 hrs; assay type: functional; parameters: scale not given: the % may be the effect or the level left; how it was run: as §5
Leishmania donovani [27] = experiment: Effect on total membrane fatty acid composition in Leishmania donovani LV9 promastigotes assessed by measuring hexadecanoate fatty acid at 10 uM; assay type: functional; how it was run: as §1
Leishmania donovani [28] = experiment: Growth inhibition of wild type Leishmania donovani LV9 at 10 uM after 48 hrs; assay type: functional; details: LV9, 48 h
How it was run: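 Promastigotes were grown in medium 199 with 10% heat-inactivated FCS, HEPES, adenosine, hemin and gentamicin at 26°C in the dark. HePC was tested at 20, 10, 5, 2.5 and 1.25 μM. Cells were counted microscopically at 24, 48 and 72 h. n = 3.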

Leishmania donovani [29] = experiment: Effect on total membrane sterol composition in Leishmania donovani LV9 promastigotes assessed by measuring ergosta-7,22-dien-3beta-ol content at 10 uM; assay type: functional; how it was run: as §2
Leishmania donovani [30] = experiment: Effect on total membrane sterol composition in Leishmania donovani LV9 promastigotes assessed by measuring 24-Methylenedihydrolanosterol content at 10 uM; assay type: functional; parameters: scale not given: the % may be the effect or the level left; how it was run: as §2
Leishmania donovani [31] = experiment: Effect on phospholipid composition in HePC-resistant Leishmania donovani at 10 uM; assay type: functional, organism-based; how it was run: as §4
Leishmania donovani [32] = experiment: Effect on total membrane sterol composition in Leishmania donovani LV9 promastigotes assessed by measuring stigmasta-7,24(24')-dien-3beta-ol content at 10 uM; assay type: functional; how it was run: as §2
Leishmania donovani [33] = experiment: Effect on total membrane sterol composition in Leishmania donovani LV9 promastigotes assessed by measuring cholesterol content at 10 uM; assay type: functional; how it was run: as §2
Leishmania donovani [34] = experiment: Effect on total membrane fatty acid composition in Leishmania donovani LV9 promastigotes assessed as decrease in C16 fatty acid content at 10 uM; assay type: functional; parameters: scale not given: the % may be the effect or the level left; how it was run: as §1

## CCCCCCCCCCCCCCCCOP(=O)([O-])OCC[N+](C)(C)C [MILTEFOSINE]
Leishmania donovani [1]
  Activity: 3.85%
Leishmania donovani [2]
  Activity: 3.2%
Leishmania donovani [3]
  Activity: 0.3%
Leishmania donovani [4]
  Activity: 36.6%
Leishmania donovani [5]
  Activity: 25%
Leishmania donovani [6]
  Activity: 0.3%
Leishmania donovani [7]
  Activity: 43%
Leishmania donovani [8]
  Activity: inactive
Leishmania donovani [9]
  Activity: 0.2%
Leishmania donovani [10]
  Activity: 1.6%
Leishmania donovani [11]
  Activity: 47%
Leishmania donovani [12]
  Activity: 0.1%
Leishmania donovani [13]
  Activity: 1.56%
Leishmania donovani [14]
  Activity: 0.2%
Leishmania donovani [15]
  Activity: 0.2%
Leishmania donovani [16]
  Activity: 1.84%
Leishmania donovani [17]
  Activity: 52%
Leishmania donovani [18]
  Activity: 5.1%
Leishmania donovani [19]
  Activity: 0.7%
Leishmania donovani [20]
  Activity: 0.4%
Leishmania donovani [21]
  Activity: 19%
Leishmania donovani [22]
  Activity: 22.33%
Leishmania donovani [23]
  Activity: 26.3%
Leishmania donovani [24]
  Activity: 34.22%
Leishmania donovani [25]
  Activity: 0.2%
Leishmania donovani [26]
  Activity: 42%
Leishmania donovani [27]
  Activity: 4.8%
Leishmania donovani [28]
  inhibition at 10 µM: 66%
Leishmania donovani [29]
  Activity: 0.2%
Leishmania donovani [30]
  Activity: 1.4%
Leishmania donovani [31]
  Activity: inactive
Leishmania donovani [32]
  Activity: 0.3%
Leishmania donovani [33]
  Activity: 61.2%
Leishmania donovani [34]
  Activity: 41%
